Results: PubChem BioAssay AID602303 (The Scripps Research Institute Molecular Screening Center, 2012)
Activity calls are given as the source filed them.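 The calls were made as follows: active = inhibition of 50% or more; inactive = inhibition below 50%.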

These compounds were tested against Diacylglycerol lipase-beta (Mus musculus) (UniProt Q91WC9) (assay: mouse DAGLb inhibition, FP-Rh labelling competition – biochemical, in-gel fluorescence, overexpressed mouse DAGLb, triazole urea library, late-stage follow-up (AID 602303)). Conditions: HEK293T membrane overexpressing mouse DAGLb, gel ABPP FP-Rh; at 0.5 µM; active compounds read high.
Diacylglycerol lipase-beta (Mus musculus), sequence (Q91WC9 whole entry, looked up): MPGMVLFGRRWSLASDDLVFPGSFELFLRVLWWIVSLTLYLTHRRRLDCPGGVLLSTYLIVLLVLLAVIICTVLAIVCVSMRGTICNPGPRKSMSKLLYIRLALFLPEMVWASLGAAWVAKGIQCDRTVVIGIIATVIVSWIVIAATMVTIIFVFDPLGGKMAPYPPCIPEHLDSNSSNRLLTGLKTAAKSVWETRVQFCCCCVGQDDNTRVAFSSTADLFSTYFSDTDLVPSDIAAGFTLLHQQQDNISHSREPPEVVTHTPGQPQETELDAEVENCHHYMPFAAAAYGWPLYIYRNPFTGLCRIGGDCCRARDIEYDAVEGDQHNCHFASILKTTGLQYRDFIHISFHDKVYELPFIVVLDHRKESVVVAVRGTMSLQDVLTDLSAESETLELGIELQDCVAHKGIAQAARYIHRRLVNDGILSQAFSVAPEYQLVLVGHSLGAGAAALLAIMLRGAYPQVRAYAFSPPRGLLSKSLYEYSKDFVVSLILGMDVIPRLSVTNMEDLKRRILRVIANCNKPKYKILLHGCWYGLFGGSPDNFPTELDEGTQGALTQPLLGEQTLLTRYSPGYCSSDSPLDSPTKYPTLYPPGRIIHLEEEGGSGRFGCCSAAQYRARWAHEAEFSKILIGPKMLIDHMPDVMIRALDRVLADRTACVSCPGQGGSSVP
Procedure, shortened: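 System – HEK293T membranes overexpressing mouse DAGLb · Buffer or medium – DPBS · Also added – FP-Rh probe at 5 µM · Compound dosing – one concentration, 0.5 µM · Timing – 30 min compound plus 30 min probe, 37 °C · Signal – in-gel fluorescence after SDS-PAGE · Read-out basis – % inhibition from band IOD versus controls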
For O=C(N1CCCC1)n1ncc(-c2ccc(OC(F)(F)F)cc2)n1, the inhibition was 15% (inactive).
C=CCN(CC=C)C(=O)n1ncc(-c2ccccc2)n1 was tested, and the inhibition was 5% (inactive).
With O=C(N1CCCC1)n1ncc(-c2ccc(Cl)c(Cl)c2)n1 the inhibition was 30% (inactive).
With C=CCN(CC=C)C(=O)n1ccnn1 the inhibition was 25% (inactive).
With O=C(N1CCOCC1)n1ncc(-c2cc(F)cc(F)c2)n1 the inhibition was 20% (inactive).
For C=CCN(CC=C)C(=O)n1ncc(-c2cc(F)cc(F)c2)n1, the inhibition was 25% (inactive).
In the case of CC(C)(C)C1CCN(C(=O)n2ncc(C3(O)CCCCC3)n2)CC1, the inhibition is reported as 20% (inactive).
In the case of O=C(N1CCCCC1)n1ncc(C(O)c2ccccc2)n1 (configuration not stated), the inhibition is reported as 5% (inactive).
For COc1ccc2cc(-c3cnn(C(=O)N4CCCC4)n3)ccc2c1, the inhibition was 20% (inactive).
In the case of O=C(OC(c1ccccc1)c1cnn(C(=O)N2CCCCC2)n1)N1CCCCC1 (configuration not stated), the inhibition is reported as 15% (inactive).
For COCCCC1CCCCN1C(=O)n1ncc(C(O)(c2ccccc2)c2ccccc2)n1 (configuration not stated), the inhibition was 5% (inactive).
O=C(N1CCOCC1)n1ncc(-c2ccc(OC(F)(F)F)cc2)n1 was tested, and the inhibition was 40% (inactive).
COc1ccc2cc(-c3cnn(C(=O)N4CCCCC4)n3)ccc2c1 was tested, and the inhibition was 20% (inactive).
For C=CCN(CC=C)C(=O)n1ncc(C(O)(c2ccccc2)c2ccccc2)n1, the inhibition was 60%.
For CN1CCN(C(=O)n2ccnn2)CC1, the inhibition was 35% (inactive).
O=C(N1CCCC1)n1ncc(C(O)(c2ccccc2)c2ccccc2)n1 was tested, and the inhibition was 0% (inactive).
In the case of O=C(N1CCC(C(O)(c2ccccc2)c2ccccc2)CC1)n1nccn1, the inhibition is reported as 15% (inactive).
With O=C(N1CCOCC1)n1ncc(-c2ccccc2)n1 the inhibition was 0% (inactive).
In the case of CN(C(=O)n1ccnn1)c1ccccc1, the inhibition is reported as 25% (inactive).
CCC1CCCCN1C(=O)n1ncc(C(O)(c2ccccc2)c2ccccc2)n1 (configuration not stated) was tested, and the inhibition was 10% (inactive).
For O=C(N1CCCC1)n1ncc(-c2ccc(Oc3ccccc3)cc2)n1, the inhibition was 45% (inactive).
In the case of COC1CCN(C(=O)n2ncc(C(O)(c3ccccc3)c3ccccc3)n2)CC1, the inhibition is reported as 0% (inactive).
In the case of CC1CCN(C(=O)n2ncc(C(C)(C)O)n2)CC1, the inhibition is reported as 35% (inactive).
O=C(N1CCCCC1Cc1ccccc1)n1ncc(C(O)(c2ccccc2)c2ccccc2)n1 (configuration not stated) was tested, and the inhibition was 95%.
In the case of O=C(N1CCCC1)n1ncc(-c2ccccc2)n1, the inhibition is reported as 35% (inactive).
For CC(C)(O)c1cnn(C(=O)N2CCC(C(C)(C)C)CC2)n1, the inhibition was 45% (inactive).
For CCN(CC)C(=O)n1ccnn1, the inhibition was 0% (inactive).
With O=C(N1CCc2ccccc2C1)n1ncc(C(O)(c2ccccc2)c2ccccc2)n1 the inhibition was 35% (inactive).
For O=C(N(c1ccccc1)c1ccccc1)n1ccnn1, the inhibition was 5% (inactive).
With CC1CCN(C(=O)n2ncc(C(O)(c3ccccc3)c3ccccc3)n2)CC1 the inhibition was 10% (inactive).
In the case of O=C(N(c1ccccc1)c1ccccc1)n1ncc(C(O)(c2ccccc2)c2ccccc2)n1, the inhibition is reported as 65%.
In the case of O=C(n1ccnn1)n1c2ccccc2c2ccccc21, the inhibition is reported as 25% (inactive).
For CC(C)(O)c1cnn(C(=O)N2CCCCC2)n1, the inhibition was 25% (inactive).
For O=C(N1CCCC1)n1ncc(-c2ccc([N+](=O)[O-])cc2)n1, the inhibition was 35% (inactive).
O=C(N1CCCC1)n1ncc(-c2ccc(-c3ccccc3)cc2)n1 was tested, and the inhibition was 25% (inactive).
For O=C(N1CCC(Cc2ccccc2)CC1)n1ncc(C(O)(c2ccccc2)c2ccccc2)n1, the inhibition was 30% (inactive).
With O=C(N1CCCC1)n1ccnn1 the inhibition was 30% (inactive).
CC(C)(C)C1CCN(C(=O)n2ncc(C(O)(c3ccccc3)c3ccccc3)n2)CC1 was tested, and the inhibition was 45% (inactive).
In the case of O=C(N1CCCC1)n1ncc(-c2cc(F)cc(F)c2)n1, the inhibition is reported as 10% (inactive).
In the case of CC(C)(O)c1cnn(C(=O)N2CCCC2)n1, the inhibition is reported as 25% (inactive).
For CC(C)(C)C1CCN(C(=O)n2nccn2)CC1, the inhibition was 35% (inactive).
O=C(N1CCCCC1)n1ccnn1 was tested, and the inhibition was 20% (inactive).
Work on C=CCN(CC=C)C(=O)n1ncc(-c2ccc(OC(F)(F)F)cc2)n1 yielded an inhibition of 50%.
For O=C(N1CCCC1)n1ncc(C2(O)CCCCC2)n1, the inhibition was 25% (inactive).
With O=C(N1CCCCC1)n1ncc(C(O)(c2ccccc2)c2ccccc2)n1 the inhibition was 10% (inactive).
O=C(N1CCOCC1)n1ncc(C(O)(c2ccccc2)c2ccccc2)n1 was tested, and the inhibition was 15% (inactive).
O=C(N1CCC(C(O)(c2ccccc2)c2ccccc2)CC1)n1ncc(C(O)(c2ccccc2)c2ccccc2)n1 was tested, and the inhibition was 30% (inactive).
CCN(CC)C(=O)n1ncc(C(O)(c2ccccc2)c2ccccc2)n1 was tested, and the inhibition was 5% (inactive).
O=C(N1CCCCC1)n1ncc(-c2ccc(Oc3ccccc3)cc2)n1 was tested, and the inhibition was 40% (inactive).
For CN(C)C(=O)n1ccnn1, the inhibition was 0% (inactive).
With O=C(N1CCOCC1)n1ccnn1 the inhibition was 40% (inactive).
With COCC1CCCCN1C(=O)n1ncc(C(O)(c2ccccc2)c2ccccc2)n1 (configuration not stated) the inhibition was 15% (inactive).
